In data set [1] the target is T1, purified porcine brain tubulin (Sus scrofa, UniProt P02554). The data set is described as follows: Tubulin polymerization, turbidimetric at 340 nm. It counts as biochemical. The conditions noted are these: 5 μM compound, tubulin 2 mg/mL, 37°C. Put shortly:
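Test compound at 5 μM, a reference taccalonolide at 5−20 μM, or vehicle (1% EtOH). Samples were prepared on ice, then warmed to 37 °C to start polymerization. Rate and extent were followed turbidimetrically at 340 nm.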

For data set [2] the following is noted: compared to 3; cited from earlier work.
The conditions of data set [3]: plasma / in vivo; cited from earlier work.
The next data set in a line: Initial dose tolerance. It counts as in vivo, mice. The conditions noted are these: systemic (ip), drug-sensitive or -resistant xenograft models.
Data set [4] has as its system NCI/ADR-RES drug-resistant xenograft. It counts as in vivo. The note with it: for days with statistically significant effects vs paclitaxel-treated tumors / tumor growth following the first drug administration on day 0: intratumoral; for first day of statistically significant difference vs vehicle-treated tumors: intratumoral 20 μg on days 0, 3, 6, 10, 14, two-way ANOVA, Tukey; for persistence of antitumor efficacy after the final dose: intratumoral injection, paclitaxel-resistant tumor; for tumor growth following the first drug administration on day 0: 20 μg 21 or 26, 40 μg paclitaxel.

Data set [5] concerns HeLa cervical cancer cell line. The note with it: cited from earlier work.
For data set [6], the target named is T1, purified porcine brain tubulin. The conditions noted are these: cited from earlier work.
Data set [7] relates to NCI/ADR-RES drug-resistant xenograft. The conditions noted are these: systemic administration; no reference given; cited from earlier work.
For data set [8] the following is noted: aqueous conditions; cited from earlier work.
Data set [9] in a line: Hydrolytic stability in aqueous solution. The format is physicochemical. The note with it: 10 mg in 1:1 EtOH-PBS, 36 h, room temperature. Put shortly:
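Test compound stirred in 1× PBS–EtOH; the mixture was then vacuum-dried and extracted with CH3CN. The hydrolysis product was isolated by semipreparative C18 HPLC eluted with 60−100% CH3CN/H2O containing 0.1% formic acid. Isolated yield was the read-out.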

Where “and” joins values, the source holds several entries; their conditions need not be identical. Identical values can stand only once. Entries after “also recorded” stand apart in the source; their conditions may differ.

This is an account of results in PMC5866228 (Journal of natural products, 2018).

T1 sequence (P02554 whole entry): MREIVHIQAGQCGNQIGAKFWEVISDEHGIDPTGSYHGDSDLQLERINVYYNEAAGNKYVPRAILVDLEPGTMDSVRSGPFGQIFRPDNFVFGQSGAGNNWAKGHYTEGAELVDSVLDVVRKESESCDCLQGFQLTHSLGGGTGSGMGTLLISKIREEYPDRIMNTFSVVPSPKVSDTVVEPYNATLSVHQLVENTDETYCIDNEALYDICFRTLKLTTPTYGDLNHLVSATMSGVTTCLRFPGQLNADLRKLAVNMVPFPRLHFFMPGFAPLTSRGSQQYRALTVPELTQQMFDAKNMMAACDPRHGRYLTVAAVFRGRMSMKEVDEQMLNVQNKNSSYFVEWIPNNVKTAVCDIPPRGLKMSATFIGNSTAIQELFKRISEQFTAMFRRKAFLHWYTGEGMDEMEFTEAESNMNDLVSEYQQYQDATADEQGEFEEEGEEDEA
T1 sequence (P02550 whole entry partner): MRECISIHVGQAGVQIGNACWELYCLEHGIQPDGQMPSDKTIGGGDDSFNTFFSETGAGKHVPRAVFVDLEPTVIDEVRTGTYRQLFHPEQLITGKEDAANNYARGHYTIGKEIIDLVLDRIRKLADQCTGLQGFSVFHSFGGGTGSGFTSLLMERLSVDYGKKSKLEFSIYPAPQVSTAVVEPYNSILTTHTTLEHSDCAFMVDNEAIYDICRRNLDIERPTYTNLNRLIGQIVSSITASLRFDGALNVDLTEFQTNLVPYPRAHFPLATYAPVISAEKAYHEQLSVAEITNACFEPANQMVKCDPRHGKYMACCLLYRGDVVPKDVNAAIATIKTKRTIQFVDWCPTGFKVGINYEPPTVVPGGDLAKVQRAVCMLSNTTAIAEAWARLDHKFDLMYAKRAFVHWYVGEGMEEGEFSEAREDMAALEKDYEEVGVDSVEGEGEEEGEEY

Consider `CC(=O)O[C@H]1[C@H]2[C@H]([C@@H]3[C@@H](O)[C@@H]4[C@H]([C@H](C)[C@H]5O[C@]56OC(=O)[C@@](C)(O)[C@]46C)[C@@]3(C)[C@H]1OC(C)=O)[C@@H](OC(=O)C(C)(C)C)C(=O)[C@H]1C[C@@H]3O[C@@H]3[C@H](OC(C)=O)[C@]21C` [Compound 27], for which the “extent of tubulin polymerization compared with 4” value (from here on “extent … compared with 4”) in [1] is on record as “comparable levels of tubulin polymerization compared to an equivalent concentration of 4”.
Take `CC(=O)O[C@H]1[C@H]2[C@H]([C@@H]3[C@@H](O)[C@@H]4[C@H]([C@H](C)[C@H]5O[C@]56OC(=O)[C@@](C)(O)[C@]46C)[C@@]3(C)[C@H]1OC(C)=O)[C@@H](O)C(=O)[C@H]1C[C@@H]3O[C@@H]3[C@H](OC(C)=O)[C@]21C` [Compound 4, taccalonolide AJ]: in data set [2], the microsomal clearance result is listed as “higher microsomal clearance; also recorded: increased rate of microsomal clearance as compared to 3”. Also, in [3], the half-life result is listed as “lower in vivo half-life; also recorded: shorter plasma half-life”.
Take `CC(=O)O[C@H]1[C@H]2[C@H]([C@@H]3[C@@H](OC(=O)C(C)(C)C)[C@@H]4[C@H]([C@H](C)[C@H]5O[C@]56OC(=O)[C@@](C)(O)[C@]46C)[C@@]3(C)[C@H]1OC(C)=O)[C@@H](O)C(=O)[C@H]1C[C@@H]3O[C@@H]3[C@H](OC(C)=O)[C@]21C` [Compound 22]: the “antitumor effects during MTD evaluations” value in “Initial dose tolerance” is on record as “lack of observable antitumor effects”.
`CC(=O)O[C@H]1[C@H]2[C@H]([C@@H]3[C@@H](OC(=O)C(C)C)[C@@H]4[C@H]([C@H](C)[C@H]5O[C@]56OC(=O)[C@@](C)(O)[C@]46C)[C@@]3(C)[C@H]1OC(C)=O)[C@@H](O)C(=O)[C@H]1C[C@@H]3O[C@@H]3[C@H](OC(C)=O)[C@]21C` [Compound 20]: the “extent … compared with 4” value in [1] was “comparable levels of tubulin polymerization compared to an equivalent concentration of 4”. Further, in “Initial dose tolerance”, the “antitumor effects during MTD evaluations” value is on record as “lack of observable antitumor effects”.
On to `CC(=O)O[C@H]1[C@H]2[C@H]([C@@H]3[C@@H](OC(=O)CC(C)C)[C@@H]4[C@H]([C@H](C)[C@H]5O[C@]56OC(=O)[C@@](C)(O)[C@]46C)[C@@]3(C)[C@H]1OC(C)=O)[C@@H](O)C(=O)[C@H]1C[C@@H]3O[C@@H]3[C@H](OC(C)=O)[C@]21C` [Compound 21], for which, in [1], the “extent … compared with 4” value is given as “greater extent of tubulin polymerization than equivalent concentrations of 4”. For the same molecule, the “antitumor effects during MTD evaluations” value in the data set “Initial dose tolerance” is “lack of observable antitumor effects”. Further, the “first day on which a tumor reached 1,500 mm^3” value in data set [4] (31 days after the final dose, intratumoral 20 μg) is 45 days. In [4], the “days with statistically significant effects vs paclitaxel-treated tumors” value fell in the range of 12 to 14 days, the “first day of statistically significant difference vs vehicle-treated tumors” value was found to be 10 days, the “persistence of antitumor efficacy after the final dose” value is listed as “at least 30 days” and the “tumor growth following the first drug administration on day 0” value was “abruptly slowed”.
Turning to `CC(=O)O[C@H]1C(=O)[C@@]2(C)[C@H]([C@H](OC(=O)c3ccccc3)[C@]3(O)C[C@H](OC(=O)[C@H](O)[C@@H](NC(=O)c4ccccc4)c4ccccc4)C(C)=C1C3(C)C)[C@]1(OC(C)=O)CO[C@@H]1C[C@@H]2O` [paclitaxel, reference compound], the “tumor growth rate compared with vehicle up to day 14” value in [4] (intratumoral 40 μg) is “not different statistically”. For the same molecule, the “tumor growth following the first drug administration on day 0” value in data set [4] is given as “unaffected”.
Take `CC(=O)O[C@@H]1[C@H]2[C@H]3[C@H]([C@H](OC(C)=O)[C@H](OC(C)=O)[C@]2(C)[C@H]2[C@H](C)[C@H]4O[C@]45OC(=O)[C@@](C)(O)[C@]5(C)[C@H]12)[C@]1(C)[C@H](C[C@@H]2O[C@@H]2[C@@H]1OC(C)=O)C(=O)[C@@H]3O` [Compound 3, taccalonolide AF]: the “potency relative to 1” value in data set [5] was “over 200 fold”. Moreover, in data set [6], the “effect on polymerization of purified tubulin” value is recorded as “directly stimulates the polymerization of purified tubulin”. Also, the “efficacy in the taxane-resistant model” value in data set [7] is “has efficacy in this taxane-resistant model with systemic administration”. In addition, the “hydrolysis of C-15 acetoxy group” value in data set [8] is recorded as “readily hydrolyzed to generate 4 under aqueous conditions”.
For the molecule `CC(=O)O[C@H]1[C@H]2[C@H]([C@@H]3[C@@H](O)[C@@H]4[C@H]([C@H](C)[C@H]5O[C@]56OC(=O)[C@@](C)(O)[C@]46C)[C@@]3(C)[C@H]1OC(C)=O)[C@@H](OC(=O)CC(C)C)C(=O)[C@H]1C[C@@H]3O[C@@H]3[C@H](OC(C)=O)[C@]21C` [Compound 26], in data set [1], the “extent … compared with 4” value is given as “greater extent of tubulin polymerization than equivalent concentrations of 4”. Further, the “antitumor effects during MTD evaluations” value in “Initial dose tolerance” is “lack of observable antitumor effects”. Also, the “growth of tumors with smaller initial volumes (130 – 233 mm^3)” value in [4] (four tumors, intratumoral 20 μg) was “did not increase in size even by day 54”. Further, in data set [4], the “days with statistically significant effects vs paclitaxel-treated tumors” value fell in the range of 12 to 14 days, the “first day of statistically significant difference vs vehicle-treated tumors” value came to 12 days, the “persistence of antitumor efficacy after the final dose” value was “at least 30 days” and the “tumor growth following the first drug administration on day 0” value is reported as “abruptly slowed”.
Turning to `CC(=O)O[C@H]1[C@H]2[C@H]([C@@H]3[C@@H](OC(=O)C4CC4)[C@@H]4[C@H]([C@H](C)[C@H]5O[C@]56OC(=O)[C@@](C)(O)[C@]46C)[C@@]3(C)[C@H]1OC(C)=O)[C@@H](O)C(=O)[C@H]1C[C@@H]3O[C@@H]3[C@H](OC(C)=O)[C@]21C` [Compound 19], the “extent … compared with 4” value in data set [1] was “comparable levels of tubulin polymerization compared to an equivalent concentration of 4”. In addition, the “antitumor effects during MTD evaluations” value in the data set “Initial dose tolerance” was “lack of observable antitumor effects”.
Turning to `CC(=O)O[C@H]1[C@H]2[C@H]([C@@H]3[C@@H](OC(=O)c4ccc5c(c4)C(=O)c4ccccc4C5=O)[C@@H]4[C@H]([C@H](C)[C@H]5O[C@]56OC(=O)[C@@](C)(O)[C@]46C)[C@@]3(C)[C@H]1OC(C)=O)[C@@H](O)C(=O)[C@H]1C[C@@H]3O[C@@H]3[C@H](OC(C)=O)[C@]21C` [Compound 24], in [9], the “hydrolysis to 4, yield” value is 67.4% and 67%.
